From the M2OR odorant receptor database
Residue numbers refer to the chain shown, from its start.

Columns and labels:
Conditions in all cases: stereoisomer not certain
[1] = target: T1, OR2G2 (Homo sapiens) (UniProt Q8NGZ5)
T1 sequence (whole entry): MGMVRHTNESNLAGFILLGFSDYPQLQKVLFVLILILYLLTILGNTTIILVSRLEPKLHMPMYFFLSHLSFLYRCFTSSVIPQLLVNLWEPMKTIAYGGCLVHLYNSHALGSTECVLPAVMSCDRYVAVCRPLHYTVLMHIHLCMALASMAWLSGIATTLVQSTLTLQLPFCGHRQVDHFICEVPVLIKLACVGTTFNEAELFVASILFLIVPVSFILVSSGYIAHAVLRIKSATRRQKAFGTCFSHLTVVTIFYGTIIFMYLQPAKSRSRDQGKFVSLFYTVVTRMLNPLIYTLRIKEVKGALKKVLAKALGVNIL
How it was run: (§1)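 Values were gathered from published papers (main text and supplementary material), with extra details requested from the original authors when needed, and checked for typos and inconsistencies. Each receptor–molecule pair is called responsive (active) if the original authors judged the measured signal statistically different from baseline, and non-responsive (inactive) otherwise. Assay methods varied by source, often transient mammalian cell-line luciferase assays. Recorded details include cell line, G-protein, co-transfected protein and tags.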

[2] = target: T2, OR2C3 (Homo sapiens) (UniProt Q8N628)
T2 sequence (whole entry): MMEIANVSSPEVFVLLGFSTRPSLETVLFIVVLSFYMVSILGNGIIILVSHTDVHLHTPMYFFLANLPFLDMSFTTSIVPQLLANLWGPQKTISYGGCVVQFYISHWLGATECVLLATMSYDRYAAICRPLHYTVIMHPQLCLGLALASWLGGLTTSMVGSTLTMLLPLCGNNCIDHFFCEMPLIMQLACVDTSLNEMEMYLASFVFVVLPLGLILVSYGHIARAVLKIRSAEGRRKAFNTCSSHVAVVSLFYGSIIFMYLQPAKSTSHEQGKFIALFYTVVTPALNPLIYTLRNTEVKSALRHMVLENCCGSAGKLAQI
How it was run: as §1

[3] = target: T3, OR2D2 (Homo sapiens) (UniProt Q9H210)
T3 sequence (whole entry): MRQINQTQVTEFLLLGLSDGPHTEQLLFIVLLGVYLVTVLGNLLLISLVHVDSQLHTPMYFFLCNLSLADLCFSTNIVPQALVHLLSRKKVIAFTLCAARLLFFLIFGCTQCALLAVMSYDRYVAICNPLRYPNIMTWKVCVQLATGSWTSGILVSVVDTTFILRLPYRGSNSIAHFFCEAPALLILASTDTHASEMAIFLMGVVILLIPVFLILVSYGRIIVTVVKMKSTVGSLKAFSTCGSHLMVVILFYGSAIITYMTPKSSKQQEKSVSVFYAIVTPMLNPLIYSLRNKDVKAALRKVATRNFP
How it was run: as §1

[4] = target: T4, OR2D3 (Homo sapiens) (UniProt Q8NGH3)
T4 sequence (whole entry): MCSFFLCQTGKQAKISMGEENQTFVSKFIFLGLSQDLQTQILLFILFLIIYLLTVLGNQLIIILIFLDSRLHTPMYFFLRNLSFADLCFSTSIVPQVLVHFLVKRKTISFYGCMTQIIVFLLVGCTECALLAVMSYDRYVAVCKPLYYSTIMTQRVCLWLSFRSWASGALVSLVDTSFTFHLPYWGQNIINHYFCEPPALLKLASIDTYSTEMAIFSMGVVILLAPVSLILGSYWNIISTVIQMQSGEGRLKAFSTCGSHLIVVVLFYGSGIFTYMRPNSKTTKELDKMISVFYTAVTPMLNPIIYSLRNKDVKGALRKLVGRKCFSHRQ
How it was run: as §1

[5] = target: T5, OR2F1 (Homo sapiens) (UniProt Q13607)
T5 sequence (whole entry): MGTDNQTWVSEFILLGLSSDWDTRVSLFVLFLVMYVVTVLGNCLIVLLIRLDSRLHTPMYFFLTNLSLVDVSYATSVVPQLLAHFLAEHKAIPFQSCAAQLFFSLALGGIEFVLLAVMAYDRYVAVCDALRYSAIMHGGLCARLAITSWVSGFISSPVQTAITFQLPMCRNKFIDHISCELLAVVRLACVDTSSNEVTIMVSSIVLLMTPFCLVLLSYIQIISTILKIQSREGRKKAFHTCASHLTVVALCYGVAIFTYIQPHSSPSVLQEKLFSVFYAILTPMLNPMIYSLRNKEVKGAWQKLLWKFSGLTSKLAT
How it was run: as §1

[6] = target: T6, OR2F2 (Homo sapiens) (UniProt O95006)
T6 sequence (whole entry): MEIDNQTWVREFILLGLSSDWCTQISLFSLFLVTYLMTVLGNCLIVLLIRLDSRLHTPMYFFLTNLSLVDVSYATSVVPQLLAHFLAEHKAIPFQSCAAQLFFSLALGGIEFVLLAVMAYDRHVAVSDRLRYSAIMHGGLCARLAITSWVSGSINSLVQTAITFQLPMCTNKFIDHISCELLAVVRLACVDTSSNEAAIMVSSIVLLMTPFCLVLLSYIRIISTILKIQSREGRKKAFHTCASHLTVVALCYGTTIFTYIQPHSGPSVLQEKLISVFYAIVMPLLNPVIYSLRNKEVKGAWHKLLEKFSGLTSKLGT
How it was run: as §1

[7] = target: T7, OR2G3 (Homo sapiens) (UniProt Q8NGZ4)
T7 sequence (whole entry): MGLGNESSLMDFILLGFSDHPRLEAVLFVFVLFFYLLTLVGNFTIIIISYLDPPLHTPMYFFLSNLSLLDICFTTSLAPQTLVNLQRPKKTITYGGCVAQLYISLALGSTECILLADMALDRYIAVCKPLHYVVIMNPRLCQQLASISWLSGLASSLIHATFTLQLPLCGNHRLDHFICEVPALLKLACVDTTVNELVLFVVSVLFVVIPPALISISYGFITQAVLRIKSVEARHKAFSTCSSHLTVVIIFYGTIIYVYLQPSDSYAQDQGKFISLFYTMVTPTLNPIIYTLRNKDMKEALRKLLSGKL
How it was run: as §1

[8] = target: T8, OR2G6 (Homo sapiens) (UniProt Q5TZ20)
T8 sequence (whole entry): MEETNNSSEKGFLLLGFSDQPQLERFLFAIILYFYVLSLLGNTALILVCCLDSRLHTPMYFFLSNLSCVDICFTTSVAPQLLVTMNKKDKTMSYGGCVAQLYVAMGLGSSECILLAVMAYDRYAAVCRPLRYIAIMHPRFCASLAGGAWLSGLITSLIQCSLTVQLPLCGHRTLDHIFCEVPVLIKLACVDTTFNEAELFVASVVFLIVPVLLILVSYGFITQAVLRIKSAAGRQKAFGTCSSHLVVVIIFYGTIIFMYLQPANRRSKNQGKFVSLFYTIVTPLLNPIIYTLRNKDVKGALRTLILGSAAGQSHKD
How it was run: as §1

[9] = target: T9, OR2H1 (Homo sapiens) (UniProt Q9GZK4)
T9 sequence (whole entry): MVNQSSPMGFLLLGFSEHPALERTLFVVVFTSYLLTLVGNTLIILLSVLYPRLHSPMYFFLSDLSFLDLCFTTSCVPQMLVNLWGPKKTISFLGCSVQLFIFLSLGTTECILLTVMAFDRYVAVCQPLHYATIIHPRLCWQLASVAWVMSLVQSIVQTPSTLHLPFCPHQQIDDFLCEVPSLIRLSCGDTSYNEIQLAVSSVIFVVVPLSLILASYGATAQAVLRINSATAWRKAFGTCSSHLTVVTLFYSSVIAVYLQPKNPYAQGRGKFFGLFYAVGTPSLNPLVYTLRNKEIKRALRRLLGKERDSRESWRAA
How it was run: as §1

[10] = target: T10, OR2H2 (Homo sapiens) (UniProt O95918)
T10 sequence (whole entry): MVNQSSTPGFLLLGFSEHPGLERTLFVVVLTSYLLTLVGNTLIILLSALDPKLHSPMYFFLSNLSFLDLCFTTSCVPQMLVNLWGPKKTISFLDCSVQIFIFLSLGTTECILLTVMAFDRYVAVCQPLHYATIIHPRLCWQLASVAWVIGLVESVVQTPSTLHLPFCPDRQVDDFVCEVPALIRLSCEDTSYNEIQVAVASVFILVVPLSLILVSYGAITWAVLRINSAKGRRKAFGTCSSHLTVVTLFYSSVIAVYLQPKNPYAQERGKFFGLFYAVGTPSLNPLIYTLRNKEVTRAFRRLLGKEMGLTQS
How it was run: as §1

[11] = tested on: OR2C1
How it was run: as §1
Target sequence in this assay (as listed by the source): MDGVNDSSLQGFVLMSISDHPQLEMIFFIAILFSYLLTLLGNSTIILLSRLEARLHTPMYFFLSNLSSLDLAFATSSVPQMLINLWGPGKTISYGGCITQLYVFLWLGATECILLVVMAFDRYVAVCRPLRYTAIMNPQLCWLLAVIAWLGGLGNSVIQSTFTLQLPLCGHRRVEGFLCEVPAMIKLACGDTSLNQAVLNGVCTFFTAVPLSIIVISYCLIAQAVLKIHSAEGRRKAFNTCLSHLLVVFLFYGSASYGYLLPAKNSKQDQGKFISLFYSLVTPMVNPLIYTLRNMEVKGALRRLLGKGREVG

[12] = tested on: OR2C1; remark: listed apart in the source
How it was run: as §1
Target sequence in this assay (as listed by the source): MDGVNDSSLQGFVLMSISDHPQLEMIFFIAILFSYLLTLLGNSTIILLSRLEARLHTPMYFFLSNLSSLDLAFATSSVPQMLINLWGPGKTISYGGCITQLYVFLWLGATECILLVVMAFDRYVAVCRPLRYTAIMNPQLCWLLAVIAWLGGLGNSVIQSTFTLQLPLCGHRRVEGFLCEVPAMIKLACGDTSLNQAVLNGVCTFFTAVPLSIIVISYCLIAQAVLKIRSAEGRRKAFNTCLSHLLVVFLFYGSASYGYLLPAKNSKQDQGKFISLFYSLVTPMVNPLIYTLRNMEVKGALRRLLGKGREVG

[13] = tested on: T11, OR2C1; remark: listed apart in the source
T11 sequence (whole entry): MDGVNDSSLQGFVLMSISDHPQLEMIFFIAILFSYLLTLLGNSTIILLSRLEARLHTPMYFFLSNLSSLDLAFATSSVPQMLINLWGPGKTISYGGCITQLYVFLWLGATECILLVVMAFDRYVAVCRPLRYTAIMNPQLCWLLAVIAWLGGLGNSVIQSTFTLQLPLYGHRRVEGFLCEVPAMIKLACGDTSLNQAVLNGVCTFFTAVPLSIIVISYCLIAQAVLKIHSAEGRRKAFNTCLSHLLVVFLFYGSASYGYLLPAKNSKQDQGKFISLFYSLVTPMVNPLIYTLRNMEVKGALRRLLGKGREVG
How it was run: as §1

[14] = tested on: OR2F1
How it was run: as §1

[15] = tested on: T12, OR2C3
T12 sequence (whole entry): T2 sequence (whole entry) with T20A, P68S, L289V
How it was run: as §1

[16] = tested on: T13, OR2C3; remark: listed apart in the source
T13 sequence (whole entry): T2 sequence (whole entry) with P68S
How it was run: as §1

[17] = tested on: T14, OR2D2 S148P I163T M202T
T14 sequence (whole entry): T3 sequence (whole entry) with S148P, I163T, M202T
How it was run: as §1

[18] = tested on: T15, OR2D3 R155W
T15 sequence (whole entry): T4 sequence (whole entry) with R155W
How it was run: as §1

[19] = tested on: T16, OR2G2 L167P R236G
T16 sequence (whole entry): T1 sequence (whole entry) with L167P, R236G
How it was run: as §1

[20] = tested on: T17, OR2G3 I289V
T17 sequence (whole entry): T7 sequence (whole entry) with I289V
How it was run: as §1

Measured: odorant receptor agonist call

OR2F1, sequence (as listed by the source): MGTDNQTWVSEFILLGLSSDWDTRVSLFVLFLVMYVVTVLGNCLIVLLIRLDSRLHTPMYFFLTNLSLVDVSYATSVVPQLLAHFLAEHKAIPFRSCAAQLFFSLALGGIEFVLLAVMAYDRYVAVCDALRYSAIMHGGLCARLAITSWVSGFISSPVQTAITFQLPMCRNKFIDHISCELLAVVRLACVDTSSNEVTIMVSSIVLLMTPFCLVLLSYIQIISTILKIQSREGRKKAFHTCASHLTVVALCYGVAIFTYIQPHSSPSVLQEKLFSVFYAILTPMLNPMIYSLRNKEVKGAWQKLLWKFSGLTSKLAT

CCCCCC1COCCC1OC(C)=O (stereo not drawn)
inactive: [1]

CCCCC(S)C(C)CO (stereo not drawn)
inactive: [2] | [3] | [4] | [5] | [6] | [1] | [7] | [8] | [9] | [10]

CCCCCCCCS
active: [11] | [12] | [13]

CC(=O)OCc1ccccc1
inactive: [1]

O=C([O-])C[SH2+]
inactive: [13] | [14]

Cc1cnc(C)c(C)n1
inactive: [15] | [16] | [3] | [17] | [4] | [18] | [5] | [6] | [1] | [19] | [7] | [20] | [8] | [9] | [10]

CC(CO)CS (stereo not drawn)
inactive: [2] | [3] | [4] | [5] | [6] | [1] | [7] | [8] | [9] | [10]

CCC1OC(=O)C(O)=C1C (stereo not drawn)
inactive: [15] | [16] | [3] | [17] | [4] | [18] | [5] | [6] | [1] | [19] | [7] | [20] | [8] | [9] | [10]

CC1CC(C)(c2ccccc2)CO1 (stereo not drawn)
inactive: [1]

OCc1ccccc1
inactive: [1]

CCCC(S)CCOC(C)=O (stereo not drawn)
inactive: [15] | [16] | [3] | [17] | [4] | [18] | [5] | [6] | [1] | [19] | [7] | [20] | [8] | [9] | [10]

CCCCCC(=O)C(C)C(C)=O (stereo not drawn)
inactive: [2] | [3] | [4] | [5] | [6] | [1] | [7] | [8] | [9] | [10]

c1coc(CSSCc2ccco2)c1
inactive: [13]

CCC1OC(C)=C(O)C1=O (stereo not drawn)
inactive: [15] | [16] | [3] | [17] | [4] | [18] | [5] | [6] | [1] | [19] | [7] | [20] | [8] | [9] | [10]

CC(=O)c1c(C)c([N+](=O)[O-])c(C(C)(C)C)c([N+](=O)[O-])c1C
inactive: [2] | [3] | [4] | [5] | [6] | [1] | [7] | [8] | [9] | [10]

CCC(S)C(C)CO (stereo not drawn)
inactive: [2] | [3] | [4] | [5] | [6] | [1] | [7] | [8] | [9] | [10]

C=CCOC(=O)COCCC(C)C
inactive: [1]

COc1ccc(C)cc1
inactive: [1]

CC(C)(C)C1CCCCC1OCCCCO (stereo not drawn)
inactive: [1]

CC1CCCCCCCCCCCCC(=O)C1 (stereo not drawn)
inactive: [2] | [3] | [4] | [5] | [6] | [1] | [7] | [8] | [9] | [10]

CC(=O)C=CC1=C(C)CCCC1(C)C
inactive: [1]

CC1=NC(C)C(C)S1 (stereo not drawn)
inactive: [15] | [16] | [3] | [17] | [4] | [18] | [5] | [6] | [1] | [19] | [7] | [20] | [8] | [9] | [10]

CC1=C(O)C(=O)OC1C (stereo not drawn)
inactive: [15] | [16] | [3] | [17] | [4] | [18] | [5] | [6] | [1] | [19] | [7] | [20] | [8] | [9] | [10]

CCCCCCC=CCCC=O
inactive: [2] | [3] | [17] | [4] | [18] | [5] | [6] | [1] | [19] | [7] | [20] | [8] | [9] | [10]

CC1=C(O)C(=O)C(C)O1 (stereo not drawn)
inactive: [15] | [16] | [3] | [17] | [4] | [18] | [5] | [6] | [1] | [19] | [7] | [20] | [8] | [9] | [10]

CCCCCC(S)C(C)CO (stereo not drawn)
inactive: [2] | [3] | [4] | [5] | [6] | [1] | [7] | [8] | [9] | [10]
